# In ChEMBL document CHEMBL3045677, “Sulfonamide-1,2,4-thiadiazole derivatives as antifungal and antibacterial agents: synthesis, biological evaluation, lipophilicity, and conformational studies” (2010):
# What was measured:
# Fulvia fulva = assay: Antifungal activity against Passalora fulva TK5318 at 28 degC measured after 72 hr by microdilution method; type: functional; conditions: TK5318, 72 h
# Summary of the method: (§1)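 Fungi were kept on malt agar at 4 °C. Spores were washed off with sterile 0.85% saline containing 0.1% Tween 80 and adjusted to about 1.0×10⁵ per well. Compounds were dissolved in DMSO (1 mg/ml stock) and serially diluted in malt broth with inoculum in 96-well plates, 72 h at 28 °C, for MIC. MFC came from subculture into fresh broth for a further 72 h at 28 °C.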
# Aspergillus versicolor = assay: Antifungal activity against Aspergillus versicolor ATCC 11730 at 28 degC measured after 72 hr by microdilution method; type: functional; conditions: ATCC 11730, 72 h; summary of the method: as §1
# Aspergillus flavus = assay: Antifungal activity against Aspergillus flavus ATCC 9643 at 28 degC measured after 72 hr by microdilution method; type: functional; conditions: ATCC 9643, 72 h; summary of the method: as §1
# Aspergillus niger = assay: Antifungal activity against Aspergillus niger ATCC 6275 at 28 degC measured after 72 hr by microdilution method; type: functional; conditions: ATCC 6275, 72 h; summary of the method: as §1
# Trichoderma viride = assay: Antifungal activity against Hypocrea rufa IAM 5061 at 28 degC measured after 72 hr by microdilution method; type: functional; conditions: IAM 5061, 72 h; summary of the method: as §1
# Aspergillus fumigatus = assay: Antifungal activity against plant isolate Aspergillus fumigatus at 28 degC measured after 72 hr by microdilution method; type: functional; summary of the method: as §1
# Penicillium ochrochloron = assay: Antifungal activity against Penicillium ochrochloron ATCC 9112 at 28 degC measured after 72 hr by microdilution method; type: functional; conditions: ATCC 9112, 72 h; summary of the method: as §1
# Talaromyces funiculosus = assay: Antifungal activity against Talaromyces funiculosus ATCC 36839 at 28 degC measured after 72 hr by microdilution method; type: functional; conditions: ATCC 36839, 72 h; summary of the method: as §1
# Listeria monocytogenes [1] = assay: Antibacterial activity against Listeria monocytogenes NCTC 7973 at […] degC measured after 72 hr by microdilution method; type: functional; conditions: NCTC 7973, 72 h
# Summary of the method: (§2)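 Bactericidal endpoint: after the 24 h broth microdilution (1.0×10⁴ CFU per well, LB broth, […] °C), wells were serially subcultured into plates of fresh broth and incubated a further 72 h. MBC was the lowest concentration with no visible growth, taken as 99.5% killing of the original inoculum.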
# Proteus mirabilis [2] = assay: Antibacterial activity against Proteus mirabilis at […] degC measured after 72 hr by microdilution method; type: functional; summary of the method: as §2
# Salmonella typhimurium [3] = assay: Antibacterial activity against Salmonella enterica subsp. enterica serovar TyphimuriumATCC 13311 at […] degC measured after 72 hr by microdilution method; type: functional, Salmonella enterica subsp. enterica serovar Typhimurium; conditions: ATCC 13311, 72 h; summary of the method: as §2
# Pseudomonas aeruginosa [4] = assay: Antibacterial activity against Pseudomonas aeruginosa ATCC 27853 at […] degC measured after 72 hr by microdilution method; type: functional; conditions: ATCC 27853, 72 h; summary of the method: as §2
# Escherichia coli [5] = assay: Antibacterial activity against Escherichia coli ATCC 35210 at […] degC measured after 72 hr by microdilution method; type: functional; conditions: ATCC 35210, 72 h; summary of the method: as §2
# Staphylococcus aureus [6] = assay: Antibacterial activity against Staphylococcus aureus ATCC 6538 at […] degC measured after 72 hr by microdilution method; type: functional; conditions: ATCC 6538, 72 h; summary of the method: as §2
# Micrococcus flavus [7] = assay: Antibacterial activity against Micrococcus flavus ATCC 10240 at […] degC measured after 72 hr by microdilution method; type: functional; conditions: ATCC 10240, 72 h; summary of the method: as §2
# Bacillus cereus [8] = assay: Antibacterial activity against clinical isolate Bacillus cereus at […] degC measured after 72 hr by microdilution method; type: functional; summary of the method: as §2
# Listeria monocytogenes [9] = assay: Antibacterial activity against Listeria monocytogenes NCTC 7973 at […] degC measured after 24 hr by microdilution method; type: functional; conditions: NCTC 7973, 24 h
# Summary of the method: (§3)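 Bacteria suspended in sterile saline at 1.0×10⁵ CFU/ml and added at 1.0×10⁴ CFU per well to LB broth with compound (1 mg/ml) in 96-well plates. Incubated 24 h at […] °C. MIC was the lowest concentration without visible growth under a binocular microscope. OD 655 nm was read against a blank and a positive control.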
# Salmonella typhimurium [10] = assay: Antibacterial activity against Salmonella enterica subsp. enterica serovar Typhimurium ATCC 13311 at […] degC measured after 24 hr by microdilution method; type: functional; conditions: ATCC 13311, 24 h; summary of the method: as §3
# Pseudomonas aeruginosa [11] = assay: Antibacterial activity against Pseudomonas aeruginosa ATCC 27853 at […] degC measured after 24 hr by microdilution method; type: functional; conditions: ATCC 27853, 24 h; summary of the method: as §3
# Proteus mirabilis [12] = assay: Antibacterial activity against Proteus mirabilis at […] degC measured after 24 hr by microdilution method; type: functional; summary of the method: as §3
# Escherichia coli [13] = assay: Antibacterial activity against Escherichia coli ATCC 35210 at […] degC measured after 24 hr by microdilution method; type: functional; conditions: ATCC 35210, 24 h; summary of the method: as §3
# Staphylococcus aureus [14] = assay: Antibacterial activity against Staphylococcus aureus ATCC 6538 at […] degC measured after 24 hr by microdilution method; type: functional; conditions: ATCC 6538, 24 h; summary of the method: as §3
# Bacillus cereus [15] = assay: Antibacterial activity against clinical isolate Bacillus cereus at […] degC measured after 24 hr by microdilution method; type: functional; summary of the method: as §3
# Micrococcus flavus [16] = assay: Antibacterial activity against Micrococcus flavus ATCC 10240 at […] degC measured after 24 hr by microdilution method; type: functional; conditions: ATCC 10240, 24 h; summary of the method: as §3
MIC (Fulvia fulva) [µM],MIC (Aspergillus versicolor) [µM],MIC (Aspergillus flavus) [µM],MIC (Aspergillus niger) [µM],MIC (Trichoderma viride) [µM],MIC (Penicillium ochrochloron) [µM],MIC (Talaromyces funiculosus) [µM],SMILES,MFC (Fulvia fulva) [µM],MFC (Aspergillus versicolor) [µM],MFC (Aspergillus flavus) [µM],MFC (Aspergillus niger) [µM],MFC (Trichoderma viride) [µM],MFC (Aspergillus fumigatus) [µM],MIC (Aspergillus fumigatus) [µM],MFC (Penicillium ochrochloron) [µM],MFC (Talaromyces funiculosus) [µM],MBC (Listeria monocytogenes [1]) [µM],MBC (Proteus mirabilis [2]) [µM],MBC (Salmonella typhimurium [3]) [µM],MBC (Pseudomonas aeruginosa [4]) [µM],further results
10.5,20.9,20.9,20.9,10.5,10.9,10.5,COc1cc(Cc2nnc(Nc3ccc([N+](=O)[O-])cc3)s2)c(S(=O)(=O)N(C)C)cc1OC,20.9,41.8,41.8,41.8,20.9,41.8,20.9,41.8,20.9,83.6,83.6,20.9,41.8,MBC (Escherichia coli [5]): 83.6 µM; MBC (Staphylococcus aureus [6]): 83.6 µM; MBC (Micrococcus flavus [7]): 83.6 µM; MBC (Bacillus cereus [8]): 20.9 µM; MIC (Listeria monocytogenes [9]): 41.8 µM; MIC (Salmonella typhimurium [10]): 10.5 µM; MIC (Pseudomonas aeruginosa [11]): 15.7 µM; MIC (Proteus mirabilis [12]): 41.8 µM; MIC (Escherichia coli [13]): 20.9 µM; MIC (Staphylococcus aureus [14]): 41.8 µM; MIC (Bacillus cereus [15]): 10.5 µM; MIC (Micrococcus flavus [16]): 20.9 µM
9.9,9.9,19.9,19.9,9.9,9.9,9.9,COc1cc(Cc2nnc(Nc3ccc(C(F)(F)F)cc3)s2)c(S(=O)(=O)N(C)C)cc1OC,19.9,39.8,39.8,39.8,19.9,39.8,19.9,39.8,19.9,79.6,79.6,19.9,39.8,MBC (Escherichia coli [5]): 79.6 µM; MBC (Staphylococcus aureus [6]): 39.8 µM; MBC (Micrococcus flavus [7]): 19.9 µM; MBC (Bacillus cereus [8]): 19.9 µM; MIC (Listeria monocytogenes [9]): 39.8 µM; MIC (Salmonella typhimurium [10]): 9.9 µM; MIC (Pseudomonas aeruginosa [11]): 19.9 µM; MIC (Proteus mirabilis [12]): 19.9 µM; MIC (Escherichia coli [13]): 39.8 µM; MIC (Staphylococcus aureus [14]): 19.9 µM; MIC (Bacillus cereus [15]): 9.9 µM; MIC (Micrococcus flavus [16]): 9.9 µM
